From PubChem
CAL PDZ FP-1: CAL PDZ (human) peptide binding inhibition; Q9HD26; purified CAL PDZ, TMR-peptide fluorescence polarization, 1 h; inhibition, % at 24.9 µM; 300,000 compounds, 0.92% hits; AID 602252;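 active = mean inhibition of at least 30% with at least half of replicates also reaching 30%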
Rtt109 Vps75: blocks Candida albicans Rtt109/Vps75 acetyltransferase activity. AID 540336. inhibition, % at 34.9 µM. purified Rtt109/Vps75, ThioGlo CoA-SH fluorescence, 4 h. 330,000 compounds, 0.16% hits;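 active = inhibition of at least 50% in every replicate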
Target sequence (Q5AAJ8 whole entry, looked up): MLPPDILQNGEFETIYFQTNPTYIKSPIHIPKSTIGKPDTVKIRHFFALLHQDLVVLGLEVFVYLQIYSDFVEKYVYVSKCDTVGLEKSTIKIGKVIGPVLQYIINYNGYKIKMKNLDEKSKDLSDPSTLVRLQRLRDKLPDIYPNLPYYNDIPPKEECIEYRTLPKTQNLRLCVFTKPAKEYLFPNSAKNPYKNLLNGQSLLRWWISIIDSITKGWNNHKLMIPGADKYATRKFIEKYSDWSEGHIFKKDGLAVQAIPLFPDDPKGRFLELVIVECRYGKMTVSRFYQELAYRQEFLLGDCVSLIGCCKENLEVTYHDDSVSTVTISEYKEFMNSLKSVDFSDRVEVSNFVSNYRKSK
DYRK1A inh: blocks rat Dyrk1A kinase activity. Q63470. ADP-Glo luminescence, NFATc1 peptide. inhibition, % at 12.5 µM. 310,000 compounds, 0.43% hits. AID 504441; in the data active = inhibition above about 50%
CAL PDZ FP-2: human CAL PDZ-peptide interaction inhibition; Q9HD26; purified CAL PDZ, TMR-peptide fluorescence polarization, 1 h; inhibition, % at 20 µM; 330,000 compounds, 0.02% hits; AID 504414;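 active = highest replicate inhibition of at least 40%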
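Test system: purified CerCALP PDZ construct; Compound dosing: one concentration, 20 µM compound; Also added: TMR-labelled reporter peptide T*-PRC34 bound in PDZ groove; Read-out: inhibition from polarization loss; Controls: unlabelled peptide and DMSO controls; Signal: FP readout, S and P plane fluorescence; Incubation: 1 h at RT.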
ALR H2O2 inh: inhibitors of human sulfhydryl oxidase ALR. purified ALR, DTT oxidation, H2O2 HRP-luminol luminescence. AID 485317. 290,000 compounds, 3.8% hits. P55789. inhibition, % (test concentration not listed);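 active = mean replicate inhibition above about 79%, with every replicate also reaching it, limit read from the data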
Target sequence (P55789 whole entry, looked up): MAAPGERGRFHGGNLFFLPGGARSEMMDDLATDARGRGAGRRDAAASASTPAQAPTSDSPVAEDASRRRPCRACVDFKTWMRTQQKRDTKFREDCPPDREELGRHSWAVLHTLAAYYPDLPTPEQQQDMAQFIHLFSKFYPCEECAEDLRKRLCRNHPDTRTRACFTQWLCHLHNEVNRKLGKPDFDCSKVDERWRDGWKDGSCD
Hits are given with their value; . = inactive; / = no result given. Sampled rows, rich in hits. Any-hit rate of the full collection: about 4.3%.

SMILES | CAL PDZ FP-1 | Rtt109 Vps75 | DYRK1A inh | CAL PDZ FP-2 | ALR H2O2 inh
CC(=O)Nc1cccc(C(=O)/C=C/c2ccc(F)cc2)c1 | . | . | . | . | .
O=[N+]([O-])c1ccc(CSc2ccccn2)cc1 | . | . | . | / | .
Cc1ccccc1-c1nc2cc(NC(=O)C3CC3)ccc2o1 | / | . | . | . | .
Cc1ccc(-c2nc3cc(N)ccc3o2)cc1 | . | . | . | . | .
C=CCn1c(-c2cc(Cl)ccc2OC)n[nH]c1=S | . | . | . | . | .
O=C(Nc1ccc(N2CCCCCC2)cc1)c1cccc(S(=O)(=O)N2CCOCC2)c1 | 36 | . | / | . | .
Cc1cc(/C=N/Nc2ccc([N+](=O)[O-])cn2)c(C)n1-c1ccccc1 | . | . | . | . | .
COc1ccc(S(=O)(=O)n2nc(OC(C)=O)cc2N)cc1 | . | . | . | . | 98
CSc1ccc(S(=O)(=O)Nc2ccc(S(=O)(=O)Nc3ccc(C)cc3)cc2)cc1 | . | . | . | . | .
Cc1ccc(C(=O)NC(=S)NNC(=O)c2ccccc2)cc1 | . | . | . | . | 98.1
COc1ccc(OC)c(S(=O)(=O)Nc2ccc(O)c(Sc3ncn[nH]3)c2)c1 | / | . | . | . | 99.2
Fc1ccc(-c2nc3ccncc3[nH]2)cc1 | . | . | . | / | .
COc1ccc(-c2cc(C(=O)N3CCN(c4cccc(C)c4C)CC3)c3ccccc3n2)cc1OC | . | . | / | . | .
O=C(O)CCc1ccc(-c2cccs2)n1NC(=O)c1cccs1 | . | . | . | . | 99
Cc1oc(-c2ccc(Cl)cc2)nc1CS(=O)CC(=O)NCCCN1CCCC(C)C1 (stereo not drawn) | . | . | / | . | 99
CCc1ccccc1Nc1ccc(C(=O)O)cc1N | / | . | . | . | 99
Cc1ccc(S(=O)(=O)NCc2cccnc2)cc1 | . | . | . | . | .
Cc1noc(C)c1C(=O)Nc1c(F)cc(F)cc1Br | . | . | . | . | .
S=C(NCCCc1ccccc1)Nc1ccccc1 | . | . | . | . | .
CCOc1cc(C2C(C#N)=C(N)SC(N)=C2C#N)ccc1OCCN1CCOCC1 | . | / | . | . | 99
O=C(NCc1n[nH]c(=S)n1-c1ccc(Br)cc1)c1ccc(S(=O)(=O)N2CCCCC2)cc1 | . | . | . | . | .
Cc1cc(=O)c(C(=O)Nc2cccc(C(=O)NC3CC3)c2)nn1-c1ccccc1Cl | . | . | . | . | .
N#Cc1ccc(NC(=O)NN2CCCCCC2)cc1 | 82 | . | / | . | /
COc1ccc2nc(C)cc(SCC(=O)NNC(=O)COc3ccccc3)c2c1 | . | . | . | . | .
O=C(NCCCN1CCCC1=O)c1ccc(S(=O)(=O)Nc2ccccc2F)cc1 | . | . | . | . | .
SMILES | CAL PDZ FP-1 | Rtt109 Vps75 | DYRK1A inh | CAL PDZ FP-2 | ALR H2O2 inh
COCCn1c(SCC(=O)NC2CCCC(C)C2C)nc2ccccc2c1=O (stereo not drawn) | . | . | . | . | /
CN1CCN(C(=O)CCNC(=O)Cn2ccc3ccccc3c2=O)CC1 | . | . | . | . | .
Nc1ccc2nc(COc3ccccc3)[nH]c2c1 | . | . | . | . | 91.1
CC(=O)OC[C@H]1O[C@H](C/C=N/OC[C@@H](O)[C@H]2O[C@@H]3OC(C)(C)O[C@@H]3[C@H]2O)C=C[C@@H]1OC(C)=O | / | / | / | / | .
COc1ccc(CN(C(=O)c2ccco2)c2ccc(C)c(C)c2)cc1 | 31 | . | . | . | .
O=C(O)c1cccc(-n2sc3ccccc3c2=O)c1 | . | 178 | . | . | .
CCc1ccc(CN(C)C(C)C(=O)NCc2ccccc2)cc1 (stereo not drawn) | 51 | . | . | / | .
CN(C)c1ccc(C(=S)N2CCN(c3ccccc3)CC2)cc1 | 50.5 | . | / | / | 99.2
O=C(CN1C(=O)/C(=C\c2cccc(Cl)c2)Oc2ccccc21)N1CCN(c2ccccn2)CC1 | / | / | / | / | .
CC(=O)c1c(C)nn(CC(=O)NC2CCCN(Cc3ccc(CC(C)C)cc3)C2)c1C (stereo not drawn) | . | . | . | . | .
S=c1[nH]nc(-c2ccco2)n1Cc1ccccc1 | . | . | . | . | 92.0
NS(=O)(=O)c1ccc(CCNC(=O)c2cc3ccccc3s2)cc1 | . | . | . | . | .
COCCn1c(CCC(=O)O)ccc1-c1cccs1 | . | . | . | . | 81
Cc1cc(C(=O)N/N=C/c2ccc(-c3cccc(Cl)c3)o2)n[nH]1 | / | . | . | . | .
Cc1ccc(S(=O)(=O)/N=C2\C=C(Nc3ccc(O)cc3)C(=O)c3ccccc32)cc1 | / | . | . | . | .
C/C(=N\Nc1nc(C(C)(C)C)cs1)c1ccccc1 | . | . | . | . | 98
Cc1cccc(-n2c(-c3ccco3)n[nH]c2=S)c1 | . | . | . | . | 85.9
COc1cccc(-n2c(CNC(=O)OC(C)(C)C)n[nH]c2=S)c1 | . | . | . | . | 89
Cc1ccc(NC(=O)C2CC(=O)N(C(C)C)C2)cc1C (stereo not drawn) | . | . | . | . | .
COc1ccccc1N1CCN(/N=C/c2cccc(OC)c2O)CC1 | . | . | . | . | 92.8
N#CCNC(=O)C1c2ccccc2Oc2ccccc21 | . | . | . | . | /
NC(=NC(=O)c1ccccc1)N1CCN(C(c2ccccc2)c2ccccc2)CC1 | 89 | . | / | . | .
Oc1ccc(/C=N/N2CCCCC2)cc1O | . | . | . | . | 99
CCOc1cc2c(C#N)c(N3CCNCC3)nc(N)c2c(N)n1 | 70 | . | . | . | /
CCC(=O)OCCNc1cc(SCCC(=O)OC)c2nonc2c1[N+](=O)[O-] | . | . | . | . | .
SMILES | CAL PDZ FP-1 | Rtt109 Vps75 | DYRK1A inh | CAL PDZ FP-2 | ALR H2O2 inh
COc1ccccc1C(=O)N/C(=C\c1ccccc1)C(=O)NCc1ccco1 | . | . | . | . | /
COc1ccc(Cc2nnc(NC(=O)c3cc(OC)c(OC)c(OC)c3)s2)cc1 | . | 55 | . | . | .
CC/C(=N\Nc1ccc([N+](=O)[O-])cc1[N+](=O)[O-])c1ccc(O)cc1 | . | . | . | . | .
CCN(CC)S(=O)(=O)c1cccc(C(=O)N/N=C(\C)c2ccc(O)cc2O)c1 | . | . | . | . | 86.3
O=C(Nc1ccc(C(=O)N2CCCCC2)cc1)C1CC1 | 41.9 | . | . | . | /
O=C(NNC(=O)c1cc(S(=O)(=O)N2CCOCC2)c(Cl)cc1Cl)c1ccccc1F | . | . | . | . | .
CCOc1ccccc1OCC(=O)Nc1ccc(S(=O)(=O)Nc2nc(C)cc(C)n2)cc1 | . | . | . | . | 94.7
CCN(CC)c1ccc(N2C(=NC(=O)C3CCCO3)SC3CS(=O)(=O)CC32)cc1 (stereo not drawn) | . | . | / | . | 99
O=C(NC1CC1)c1ccc2snnc2c1 | . | . | . | . | /
Cc1cccc(N2NC(=O)/C(=C/c3ccc(-c4ccc(Cl)c(C(=O)O)c4)o3)C2=O)c1 | 96.8 | . | . | . | /
COC(=O)c1sc2nc(-c3ccco3)ccc2c1N | . | . | . | . | 98
